MITF act = increases MITF-driven TRPM1 promoter luciferase signal; AID 588334; hit rate 0.75% among 300,000; SK-MEL-5 TRPM1-promoter luciferase, 24 h; % of positive control, neutral wells = 0; activation, % at 12.5 µM;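 active means mean activation of at least 80% with every replicate also reaching 80%; inconclusive means mean reaches 80% but some replicate falls short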;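 further: 0% = neutral control wells and 100% = parthenolide positive control wells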
Cneo AK release = causes C. neoformans cell lysis | adenylate kinase release luminescence, 4 h; normalised: neutral wells 0, clomiphene wells 100 | lysis activity, % at 15 µM | hit rate 0.2% among 360,000 | AID 651654;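 active means mean lysis activity across replicates of at least 80%, whatever share of replicates individually reach that level; inactive means mean lysis activity below 80%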
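Schedule: static 4 h at 37 °C with compound, 1 h detection; system: C. neoformans cells; benchmarks: Clomiphene as positive control; buffer or medium: fresh YPD medium; measure: luminescence rise reflecting yeast cell lysis; measured by: luminescent adenylate kinase detection reagent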
Wnt bcat act = Wnt/beta-catenin pathway activation. hit rate 1.2% among 300,000. AID 743398. activation, % at 9.35 µM. Wnt/beta-catenin reporter cell assay, activator, plate reader; in the data active means activation above about 30%, passing the limit was not always enough; inconclusive means no clear call, values can overlap the other calls;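 further: 0% = neutral control wells and 100% = positive control wells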
PGC1a acetyl inh = lowers PGC1a acetylation signal in U2OS cells | AlphaScreen anti-acetyl-lysine; with virally co-expressed GCN5 acetyltransferase | inhibition, % at 15.6 µM | hit rate 0.17% among 350,000 | AID 651687;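 active means every replicate shows inhibition of at least 40%; inconclusive means mean inhibition at least 40% but some replicate below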;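 further: 0% = neutral control wells and 100% = positive control wells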
Starred values were filed as active, the others as inactive; u = inconclusive; x = no result given; ! = a repeat was not active. Shown are actives, neighbours in structure and some others; about 1.5% of the full set was active somewhere.

SMILES | MITF act | Cneo AK release | Wnt bcat act | PGC1a acetyl inh
NNC(=O)c1ccc(COc2ccc3ccccc3c2)cc1 | 30 | x | 33* | x
CCc1nnc(NC(=O)CSc2ncc(-c3ccccc3)[nH]2)s1 | 16 | 3 | 3 | 1
CC1=C(C(=O)OCc2ccccc2)C(c2ccc(Br)cc2)NC(=O)N1CCCC(=O)O (configuration not stated) | x | x | -1 | x
COc1ccc(C2NN=C(c3ccc(C)cc3)S2)cc1 (configuration not stated) | 73 | -4 | 29 | x
Cc1cccc(NC(=O)/C=C/c2cccs2)n1 | 104* | -5 | x | 5
O=C(c1cc(COc2cccc3cnccc23)on1)N1CCCC(CCCO)C1 (configuration not stated) | -26 | -4 | -5 | x
C[C@@H]1CN([C@@H](C)CO)C(=O)Cc2cc(NS(C)(=O)=O)ccc2O[C@H]1CN(C)S(C)(=O)=O | x | 2 | x | -1
CCc1ccc(C(=O)COC(=O)c2cccs2)cc1 | u | -8 | 62* | 6
CC(C)c1cn(CC[C@@H]2CC[C@H](NS(=O)(=O)c3ccccc3)[C@@H](CO)O2)nn1 | x | 1 | x | -3
COc1ccc(C(=O)/C=C/c2ccc(OC)cc2OC)c(O)c1 | 93* | -1 | 1 | -5
N#CC(Cc1cccs1)c1nc2ccccc2[nH]1 (configuration not stated) | x | 2 | 1 | 1
C[C@H]1CN([C@@H](C)CO)C(=O)c2cc(NC(=O)Cn3cnnn3)ccc2O[C@@H]1CN(C)S(=O)(=O)c1ccc(F)cc1 | x | 0 | x | 0
Cc1cccc(OCC(=O)Nc2cccc(O)c2)c1 | x | 0 | 34* | -8
Cc1nc(NCc2ccco2)c2c(C)c(C)sc2n1 | -55 | 0 | x | 32
Cc1noc(C)c1NC(=O)Nc1ccc2c(c1)C(=O)N([C@@H](C)CO)C[C@@H](C)[C@H](CN(C)S(C)(=O)=O)O2 | x | -2 | x | 0
COc1c(OC(C)=O)ccc(/C=C/c2ccc3ccccc3n2)c1[N+](=O)[O-] | 113* | -25 | 26 | -7
Cc1ccc(S(=O)(=O)Nc2ccccc2C(=O)NCc2cccnc2)cc1 | -14 | x | -8 | 91*
O=C(c1cc(-c2ccc(Cl)c(Cl)c2)on1)N1CCCCCC1 | 131* | 2 | 22 | 6
COc1ccc2c3c([nH]c2c1)[C@H](CO)N(C(=O)C1CCCCC1)CC31CCN(S(C)(=O)=O)CC1 | x | x | x | -7
COc1ccc(NC(=S)Nc2ccccn2)cc1 | u | 10 | 36* | 8
CO[C@@H]1CN(C)C(=O)c2ccc(NC(=O)C3CC3)cc2OC[C@H](C)N(CC2CCOCC2)C[C@H]1C | x | -3 | x | 7
Cn1c2ccccc2c(=O)c2cc(NCCCN3CCOCC3)ccc21 | 55 | 0 | 25 | 13
C[C@H](CO)N1C[C@H](C)[C@@H](CN(C)C(=O)Nc2cccc3ccccc23)Oc2ccc(NS(=O)(=O)c3cn(C)cn3)cc2C1=O | x | 0 | x | -5
O=C(NC(=S)Nc1ccc(N2CCCCC2)cc1)c1ccco1 | 110* | -12 | 28 | -2
C[C@@H]1CN([C@@H](C)CO)C(=O)c2cc(-c3cccc(C(=O)N(C)C)c3)cnc2O[C@@H]1CN(C)S(=O)(=O)c1ccccc1 | x | 0 | x | 6
SMILES | MITF act | Cneo AK release | Wnt bcat act | PGC1a acetyl inh
CNC[C@H]1Oc2ccc(NS(=O)(=O)c3cccs3)cc2C(=O)N([C@@H](C)CO)C[C@H]1C | x | -15 | x | 4
CC(C)NC(=O)N(C)C[C@@H]1Oc2c(NC(=O)c3ccncc3)cccc2C(=O)N([C@H](C)CO)C[C@H]1C | x | -3 | x | 4
COc1ccccc1-c1noc(CCC(=O)N2CCN(c3cc(C)ccc3C)CC2)n1 | 10 | 5 | -3 | -12
CCOc1cc(Br)c(COc2ccc(C)nc2[N+](=O)[O-])cc1OCC | -6 | 2 | 0 | x
COc1cccc(S(=O)(=O)N2CCCCN3[C@@H](CO)[C@@H](c4ccc(C#CCC(C)C)cc4)[C@@H]3C2)c1 | x | 84* | x | -13
COc1ccc(/C=C/C(=O)O/N=C(\N)c2ccccn2)cc1OC | 81* | 0 | 1 | 9
COC(=O)CCN(C(=O)c1ccc(Cl)c([N+](=O)[O-])c1)c1ccccn1 | -20 | x | 33* | x
C/C(=N/NC(=O)c1ccco1)c1ccc(NC(=O)c2ccc(Br)o2)cc1 | 71 | -9 | 17 | x
O=C(O)c1ccc(N=Nc2c(O)[nH]c3cc(Cl)ccc23)cc1 | 64 | x | 53* | x
Cc1nn(-c2ccccc2)c(N2CCCC2)c1/C=C1\N=C(c2ccc(F)cc2)OC1=O | -2 | -1 | 0 | 3
COc1ccc(-c2cc3nc[nH]c(=O)c3s2)cc1 | 27 | -3 | 34* | 5
N#C/C(=C\c1cccs1)C(=O)NCc1ccccc1 | 5 | x | 3 | x
C[C@H]1CN([C@@H](C)CO)C(=O)c2cc(NS(=O)(=O)c3cn(C)cn3)ccc2O[C@H]1CN(C)C(=O)Nc1cccc2ccccc12 | x | -3 | x | -6
N#CCNC(=O)c1cccn1-c1ncc(C(F)(F)F)cc1Cl | -3 | x | 38* | -10
O=C(c1ccc(Cl)c([N+](=O)[O-])c1)N(Cc1ccc(Cl)cc1)C1CCS(=O)(=O)C1 (configuration not stated) | -6 | x | 47* | x
CC1CCC(NC(=O)C(=O)Nc2ccc3c(c2)OCO3)CC1 (configuration not stated) | 63 | -3 | 32* | x
CCOc1ccc2nc(NCCNC(=O)Nc3ccccc3)c(C#N)cc2c1 | x | -1 | -21 | 64*
COc1ccc(-c2ccccc2[C@@H]2[C@@H](CO)N(C(=O)NC3CCCC3)[C@H]2C#N)cc1 | x | x | x | 3
O=c1c2cc(-c3ccccc3)sc2nc2n1CCC2 | x | x | 60* | x
O=C(C[C@H]1C[C@@H]2c3cc(NC(=O)NC4CCCCC4)ccc3O[C@@H]2[C@@H](CO)O1)NCCc1ccccc1 | x | 0 | x | -9
COc1ccccc1OCC(=O)Nc1nnc(C2CCCC2)s1 | 12 | -2 | 4 | 6
